Consider one molecule from ChEMBL document CHEMBL1123853, “A novel class of cardiotonics. Synthesis and pharmacological properties of [4-(substituted-amino)phenyl]pyridazinones and related derivatives” (1987).

SMILES strings stand for the structures. Some results are limits rather than exact numbers.

The species entered for assay [1] is Canis familiaris. The assay is described as follows: Positive inotropic activity determined in the […](that produced 30% increase in dose- response curves [dP/dt(max)]). It is filed as functional. To be noted: Canis lupus familiaris. Put shortly:
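In the anesthetized open-chest dog (mongrel, 7–15 kg, pentobarbital 30 mg/kg iv, ventilated on room air), compounds were given intravenously and LV dP/dtmax was recorded. The dose giving a 30% rise in dP/dtmax was read from the dose-response curves. Results are mean ± SEM (n = 3) or mean ± range (n = 2).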

Assay [2] is filed under the species Canis familiaris. The assay is described as follows: Positive inotropic in the isolated papillary muscle of the dog. It is filed as functional, Canis lupus familiaris. Put shortly:
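Right ventricular anterior papillary muscle with septum, from mongrel dogs (7–12 kg, pentobarbital 30 mg/kg iv). It was perfused at about 100 mmHg via the septal artery with blood from a heparinized donor dog and paced at 120/min (1 ms pulses, about 1.5× threshold). Isometric tension was recorded. Saline solutions were injected intra-arterially, with amrinone as reference. ED15 (15% rise in developed tension) was taken from log dose-response curves. Results are mean ± SEM (n = 7) or mean ± range (n = 2).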

Assay [3] deals with Canis familiaris. The assay is described as follows: Inotropic activity determined by evaluating the % change in Cardiac out put (CO)at a dose of 300 ug/kg administered intravenously […]. It is filed as functional, Canis lupus familiaris. Put shortly: (§1)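 Mongrel dogs of either sex, 7–15 kg, anesthetized with sodium pentobarbital (30 mg/kg iv), open-chest, intubated and ventilated on room air. Compounds given intravenously. A femoral artery catheter with pressure transducer recorded SBP and DBP. dP/dtmax, right ventricular contractile force, cardiac output and heart rate were also recorded, as % change at each iv dose.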

Assay [4] relates to Canis familiaris. The assay is described as follows: Inotropic activity determined by evaluating the % change in Systolic Blood Pressure (SBP) at a dose of 300 ug/kg administered intravenously […]. Type of assay: functional, Canis lupus familiaris, Muscle tissue. Put shortly: as §1
The subject of assay [5] is Canis familiaris. The assay is described as follows: Inotropic activity determined by evaluating the maximum rate of rise in left ventricular pressure at a dose of 300 ug/kg administered intravenously […]. It is filed as functional, Canis lupus familiaris, Muscle tissue. In short, it runs like this: as §1
The subject of assay [6] is Canis familiaris. The assay is described as follows: Inotropic activity determined by evaluating the % change in Diastolic Blood Pressure (DBP) at a dose of 1000 ug/kg administered intravenously […]. It is filed as functional, Canis lupus familiaris. Put shortly: as §1
The subject of assay [7] is Canis familiaris. The assay is described as follows: Inotropic activity determined by evaluating the % change in contractile force (CF) of right ventricle at a dose of 300 ug/kg administered intravenously […]. Type of assay: functional, Canis lupus familiaris, Heart right ventricle. Put shortly:
as §1

Assay [8] has as its system Canis familiaris. The assay is described as follows: Inotropic activity determined by evaluating the % change in Diastolic Blood Pressure (DBP) at a dose of 300 ug/kg administered intravenously […]. Type of assay: functional, Canis lupus familiaris. Put shortly: as §1
Assay [9] has as its system Canis familiaris. The assay is described as follows: Inotropic activity determined by evaluating the % change in Cardiac out put (CO)at a dose of 1000 ug/kg administered intravenously […]. It is filed as functional, Canis lupus familiaris. Put shortly: as §1
In assay [10] the test system is Canis familiaris. The assay is described as follows: 0 Inotropic activity determined by evaluating the % change in Systolic Blood Pressure (SBP) at a dose of 1000 ug/kg administered intravenously […]. It is filed as functional, Canis lupus familiaris. In short, it runs like this:
as §1

For assay [11], the system named is Canis familiaris. The assay is described as follows: Inotropic activity determined by evaluating the % change in contractile force (CF) of right ventricle at a dose of 1000 ug/kg administered intravenously […]. Type of assay: functional, Canis lupus familiaris, Heart right ventricle. Put shortly: as §1
Assay [12] deals with Canis familiaris. The assay is described as follows: Inotropic activity determined by evaluating the % change in Heart Rate (HR) at a dose of 1000 ug/kg administered intravenously […]. Type of assay: functional, Canis lupus familiaris. In short, it runs like this: as §1
For assay [13], the system named is Canis familiaris. The assay is described as follows: Inotropic activity determined by evaluating the maximum rate of rise in left ventricular pressure at a dose of 1000 ug/kg administered intravenously […]. Type of assay: functional, Canis lupus familiaris, Muscle tissue. Put shortly:
as §1

Assay [14] has as its system Canis familiaris. The assay is described as follows: Inotropic activity determined by evaluating the % change in Heart Rate (HR) at a dose of 300 ug/kg administered intravenously […]. It is filed as functional, Canis lupus familiaris, Muscle tissue. In short, it runs like this:
as §1

Turning to `Cc1cc(O)nnc1-c1ccc(Nc2ccncc2)cc1.Cl`, the ED30 in the assay filed under Canis familiaris [1] is greater than 1 mg/kg. This molecule also came in with an ED15 in the assay filed under Canis familiaris [2] of 165 µg. Further, the “Change of CO” value with Canis familiaris [3] is 9.6%; in the assay on Canis familiaris [9], 7.6%. Besides, the “Change of SBP” value with Canis familiaris [4] was 0.5%; with Canis familiaris [10], 1.9%. The dP/dt in the assay on Canis familiaris [5] was -2.2%; with Canis familiaris [13] it was 6.2%. In addition, the “Change of DBP” value in the assay with Canis familiaris [6] was 1.4%; in the assay with Canis familiaris [8] it was -0.3%. For the same molecule, the figures for the “Change of CF” value in the assay with Canis familiaris [7] and in the assay on Canis familiaris [11] were -1.1% and 10.5%, respectively. In addition, the “Change of HR” value in the assay with Canis familiaris [12] was 5.8%; with Canis familiaris [14], -1.3%.
